How the values were obtained:
[1] = test system: Staphylococcus aureus; assay: Antibacterial activity against methicillin-resistant Staphylococcus aureus ATCC 43300 assessed as colony forming units at 1 ug/ml measured after 6 hrs by serial dilution method (reference value: 64.33 +/- 3.51 10^6CFU); format: functional
Outline: (§1)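 Bacteria were exposed to test compound over a range of µg/ml concentrations. Viable bacteria were counted by colony forming unit (CFU) assay at set time points (6 h and 24 h for M. smegmatis and S. aureus strains), and untreated bacteria served as the control. Percentage of population killed was calculated relative to the untreated control. Values are means ± S.D of three independent trials.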

[2] = test system: Pseudomonas aeruginosa; assay: Antibacterial activity against Pseudomonas aeruginosa PAO1 ATCC 15692 assessed as colony forming units at 500 ug/ml measured after 3 hr by serial dilution method (reference value: 141.66 +/- 7.5 10^8CFU); format: functional
[3] = test system: Mycolicibacterium smegmatis; assay: Antibacterial activity against Mycobacterium smegmatis MC2 155 ATCC 700084 assessed as colony forming units at 1 ug/ml measured after 6 hrs by serial dilution method (reference value: 70 +/- 1.73 10^3CFU); format: functional; outline: as §1
[4] = test system: Mycolicibacterium smegmatis; assay: Antibacterial activity against Mycobacterium smegmatis MC2 155 ATCC 700084 assessed as colony forming units at 50 ug/ml measured after 24 hrs by serial dilution method (reference value: 84 +/- 4.35 10^3CFU); format: functional; outline: as §1
[5] = test system: Staphylococcus aureus; assay: Antibacterial activity against Staphylococcus aureus ATCC 25923 assessed as colony forming units at 200 ug/ml measured after 6 hrs by serial dilution method (reference value: 65.66 +/- 3.51 10^6CFU); format: functional
[6] = test system: Mycolicibacterium smegmatis; assay: Antibacterial activity against Mycobacterium smegmatis MC2 155 ATCC 700084 assessed as colony forming units at 500 ug/ml measured after 6 hrs by serial dilution method (reference value: 70 +/- 1.73 10^3CFU); format: functional; outline: as §1
[7] = test system: Staphylococcus aureus; assay: Bactericidal activity against Staphylococcus aureus ATCC 25923 at 50 ug/ml measured after 24 hrs by serial dilution method relative to control; format: functional
[8] = test system: Pseudomonas aeruginosa; assay: Antibacterial activity against Pseudomonas aeruginosa PAO1 ATCC 15692 measured after 1 to 3 hrs by serial dilution method
[9] = test system: Mycolicibacterium smegmatis; assay: Antibacterial activity against Mycobacterium smegmatis MC2 155 ATCC 700084 assessed as colony forming units at 200 ug/ml measured after 24 hrs by serial dilution method (reference value: 84 +/- 4.35 10^3CFU); format: functional; outline: as §1
[10] = test system: Staphylococcus aureus; assay: Antibacterial activity against Staphylococcus aureus ATCC 25923 assessed as colony forming units at 100 ug/ml measured after 6 hrs by serial dilution method (reference value: 65.66 +/- 3.51 10^6CFU); format: functional
[11] = test system: Staphylococcus aureus; assay: Bactericidal activity against methicillin-resistant Staphylococcus aureus ATCC 43300 at 50 ug/ml measured after 6 hrs by serial dilution method relative to control; format: functional; outline: as §1
[12] = test system: Mycolicibacterium smegmatis; assay: Bactericidal activity against Mycobacterium smegmatis MC2 155 ATCC 700084 at 50 ug/ml measured after 24 hrs by serial dilution method relative to control; format: functional; outline: as §1
[13] = test system: Mycolicibacterium smegmatis; assay: Antibacterial activity against Mycobacterium smegmatis MC2 155 ATCC 700084 assessed as colony forming units at 100 ug/ml measured after 6 hrs by serial dilution method (reference value: 70 +/- 1.73 10^3CFU); format: functional; outline: as §1
[14] = test system: Mycolicibacterium smegmatis; assay: Antibacterial activity against Mycobacterium smegmatis MC2 155 ATCC 700084 assessed as colony forming units at 300 ug/ml measured after 6 hrs by serial dilution method (reference value: 70 +/- 1.73 10^3CFU); format: functional; outline: as §1
[15] = test system: Pseudomonas aeruginosa; assay: Antibacterial activity against Pseudomonas aeruginosa PAO1 ATCC 15692 assessed as colony forming units at 1 ug/ml measured after 1 hr by serial dilution method (reference value: 85.33 +/- 4.04 10^8CFU); format: functional
[16] = test system: Pseudomonas aeruginosa; assay: Antibacterial activity against Pseudomonas aeruginosa PAO1 ATCC 15692 assessed as colony forming units at 50 ug/ml measured after 3 hr by serial dilution method (reference value: 141.66 +/- 7.5 10^8CFU); format: functional
[17] = test system: Mycolicibacterium smegmatis; assay: Bactericidal activity against Mycobacterium smegmatis MC2 155 ATCC 700084 at 50 ug/ml measured after 6 hrs by serial dilution method relative to control; format: functional; outline: as §1
[18] = test system: Mycolicibacterium smegmatis; assay: Antibacterial activity against Mycobacterium smegmatis MC2 155 ATCC 700084 assessed as colony forming units at 10 ug/ml measured after 24 hrs by serial dilution method (reference value: 84 +/- 4.35 10^3CFU); format: functional; outline: as §1
[19] = test system: Pseudomonas aeruginosa; assay: Antibacterial activity against Pseudomonas aeruginosa PAO1 ATCC 15692 assessed as colony forming units at 10 ug/ml measured after 3 hr by serial dilution method (reference value: 141.66 +/- 7.5 10^8CFU); format: functional
[20] = test system: Staphylococcus aureus; assay: Antibacterial activity against Staphylococcus aureus ATCC 25923 assessed as colony forming units at 10 ug/ml measured after 24 hrs by serial dilution method (reference value: 77.66 +/- 5.13 10^6CFU); format: functional
[21] = test system: Mycolicibacterium smegmatis; assay: Antibacterial activity against Mycobacterium smegmatis MC2 155 ATCC 700084 assessed as colony forming units at 300 ug/ml measured after 24 hrs by serial dilution method (reference value: 84 +/- 4.35 10^3CFU); format: functional; outline: as §1
[22] = test system: Staphylococcus aureus; assay: Antibacterial activity against methicillin-resistant Staphylococcus aureus ATCC 43300 assessed as colony forming units at 10 ug/ml measured after 6 hrs by serial dilution method (reference value: 64.33 +/- 3.51 10^6CFU); format: functional; outline: as §1
[23] = test system: Staphylococcus aureus; assay: Antibacterial activity against Staphylococcus aureus ATCC 25923 assessed as colony forming units at 50 ug/ml measured after 6 hrs by serial dilution method (reference value: 65.66 +/- 3.51 10^6CFU); format: functional
[24] = test system: Staphylococcus aureus; assay: Antibacterial activity against Staphylococcus aureus ATCC 25923 assessed as colony forming units at 10 ug/ml measured after 6 hrs by serial dilution method (reference value: 65.66 +/- 3.51 10^6CFU); format: functional
[25] = test system: Mycolicibacterium smegmatis; assay: Bactericidal activity against Mycobacterium smegmatis MC2 155 ATCC 700084 at >200 ug/ml measured after 6 and 24 hrs by serial dilution method relative to control; format: functional; outline: as §1
[26] = test system: Mycolicibacterium smegmatis; assay: Antibacterial activity against Mycobacterium smegmatis MC2 155 ATCC 700084 assessed as colony forming units at 100 ug/ml measured after 24 hrs by serial dilution method (reference value: 84 +/- 4.35 10^3CFU); format: functional; outline: as §1
[27] = test system: Pseudomonas aeruginosa; assay: Antibacterial activity against Pseudomonas aeruginosa PAO1 ATCC 15692 assessed as colony forming units at 500 ug/ml measured after 1 hr by serial dilution method (reference value: 85.33 +/- 4.04 10^8CFU); format: functional
[28] = test system: Pseudomonas aeruginosa; assay: Bactericidal activity against Pseudomonas aeruginosa PAO1 ATCC 15692 at >300 ug/ml measured after 1 and 3 hrs by serial dilution method relative to control; format: functional
[29] = test system: Staphylococcus aureus; assay: Antibacterial activity against Staphylococcus aureus ATCC 25923 assessed as colony forming units at 50 ug/ml measured after 24 hrs by serial dilution method (reference value: 77.66 +/- 5.13 10^6CFU); format: functional

Row | SMILES | Activity [1] [×10⁶ CFU] | Activity [2] [×10⁸ CFU] | Activity [3] [×10³ CFU] | Activity [4] [×10³ CFU] | Activity [5] [×10⁶ CFU] | Activity [6] [×10³ CFU] | Activity [7] [%] | Activity [8] | Activity [9] [×10³ CFU] | Activity [10] [×10⁶ CFU] | Activity [11] [%] | Activity [12] [%] | Activity [13] [×10³ CFU] | Activity [14] [×10³ CFU] | Activity [15] [×10⁸ CFU] | Activity [16] [×10⁸ CFU] | Activity [17] [%] | Activity [18] [×10³ CFU] | Activity [19] [×10⁸ CFU] | Activity [20] [×10⁶ CFU] | other results
1 | Cc1ccc(O)c(NC(=O)/C=C/c2ccc(O)c(O)c2)c1 | 61 | 0 | 65.66 | 45.66 | 4.66 | 0 | 89.6 | Dose-dependent effect | 15 | 14 | 57.5 | 45.6 | 14.33 | 0 | 62 | 87 | 63.8 | 58 | 112 | 63 | Activity [21]: 0 ×10³ CFU; Activity [22]: 44.66 ×10⁶ CFU; Activity [23]: 13.66 ×10⁶ CFU; Activity [24]: 25.66 ×10⁶ CFU; Activity [25]: 100%; Activity [26]: 36.33 ×10³ CFU; Activity [27]: 0 ×10⁸ CFU; Activity [28]: 100%; Activity [29]: 8 ×10⁶ CFU
2 | O=C(/C=C/c1ccc(O)c(O)c1)Nc1ccccc1Nc1ccccc1 | 58 | 0 | 52.33 | 18.33 | 0 | 0 | 68.2 | Dose-dependent effect | 0 | 5 | 52.8 | 78.1 | 24.66 | 0 | 61 | 53.66 | 51.9 | 35.33 | 91.66 | 40 | Activity [21]: 0 ×10³ CFU; Activity [22]: 48 ×10⁶ CFU; Activity [23]: 8.66 ×10⁶ CFU; Activity [24]: 40 ×10⁶ CFU; Activity [25]: 100%; Activity [26]: 8 ×10³ CFU; Activity [27]: 0 ×10⁸ CFU; Activity [28]: 100%; Activity [29]: 24.66 ×10⁶ CFU

Source: ChEMBL document CHEMBL3868627, “Radical scavenging and antibacterial activity of caffemides against gram positive, gram negative and clinical drug resistance bacteria” (Bioorg Med Chem Lett, 2016)
